Data set [1] addresses T1, Adenosine receptor A3 (Homo sapiens) (UniProt P0DMS8).
T1 sequence (whole entry): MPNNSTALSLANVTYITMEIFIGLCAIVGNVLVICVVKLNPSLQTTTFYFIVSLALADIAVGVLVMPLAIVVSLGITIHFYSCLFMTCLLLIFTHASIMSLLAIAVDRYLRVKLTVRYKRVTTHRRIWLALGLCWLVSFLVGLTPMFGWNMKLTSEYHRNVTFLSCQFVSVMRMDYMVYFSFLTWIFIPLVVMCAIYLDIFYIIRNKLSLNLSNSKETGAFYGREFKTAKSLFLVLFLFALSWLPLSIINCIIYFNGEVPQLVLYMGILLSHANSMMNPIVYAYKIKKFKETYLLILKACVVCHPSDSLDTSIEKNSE
As to the kind of experiment: Displacement of [125I]ABA from human adenosine A3 receptor expressed in HEK cells relative to control. It counts as cell-based. The arrangement: concentration or dose not given beside the values. As to conditions: HEK293. Summed up: (§1)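 Single-point screen at 1 µM antagonist, run in duplicate, on transfected-cell membranes: CHO-K1 (hA1), HEK (hA2A, hA2B, hA3). 2 h at room temperature in 50 mM HEPES pH 7.4, 1 mM EDTA, 5 mM MgCl2, 1 U/mL adenosine deaminase; 5% DMSO except hA3. Nonspecific binding with 50 µM XAC, or 10 µM BW-1433 for hA3. Result is % radioligand bound relative to control.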
(Loss of bound radioactivity is the signal in a displacement assay; it reports binding, not function.)

Data set [2] deals with Adenosine receptor A2a (Rattus norvegicus) (UniProt P30543). As to the kind of experiment: Displacement of [3H]ZM241385 from rat brain striatum adenosine A2A receptor relative to control.
Data set [3] can be described thus: Aqueous solubility of the compound. It counts as physicochemical. As to conditions: water. Summed up:
(§2)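 Solubility of each compound measured in sterile water for injection, 0.9% saline, 5% dextrose in water, ethanol and octanol; values in mg/mL from duplicate determinations per solvent, individual values varying <5%.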

The target of data set [4] is T2, Adenosine receptor A1 (Homo sapiens, UniProt P30542).
T2 sequence (P30542 whole entry): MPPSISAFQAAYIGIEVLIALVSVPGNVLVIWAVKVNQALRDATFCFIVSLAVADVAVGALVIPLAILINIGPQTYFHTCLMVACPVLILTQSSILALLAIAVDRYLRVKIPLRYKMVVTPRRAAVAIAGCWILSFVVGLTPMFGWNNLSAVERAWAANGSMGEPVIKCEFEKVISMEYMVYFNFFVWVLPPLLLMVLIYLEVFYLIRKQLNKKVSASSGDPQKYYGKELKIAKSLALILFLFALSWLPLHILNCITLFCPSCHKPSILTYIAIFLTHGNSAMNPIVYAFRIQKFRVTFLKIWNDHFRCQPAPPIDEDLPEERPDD
As to the kind of experiment: Displacement of [125I]ABA from human adenosine A1 receptor expressed in CHOK1 cells. Type of data set: cell-based, CHO-K1. The gist of the method: (§3)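 Membranes from stably transfected CHO-K1 (hA1) or HEK (hA2A, hA2B, hA3) cells, 2 h at room temperature in 50 mM HEPES pH 7.4, 1 mM EDTA, 5 mM MgCl2, 1 U/mL adenosine deaminase. 5% DMSO final except hA3. Full curves 10^-11–10^-5 M, seven concentrations, four determinations each. Filtration, γ-counting, Ki derived.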

Data set [5] in a line: Clearance in Sprague-Dawley rat at 1 mg/kg, po. It counts as ADME, organism-based. The arrangement: dose 1 mg/kg, route oral. As to conditions: in vivo. The gist of the method:
(§4)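 Pharmacokinetics after one oral dose in male Sprague-Dawley rats (1 mg/kg, or 2 mg dose), beagle dogs and cynomolgus monkeys (1 mg/kg). Bioavailability, half-life, clearance and volume of distribution reported as mean ± variation.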

The target of data set [6] is T3, Adenosine receptor A1 (Rattus norvegicus, UniProt P25099).
T3 sequence (P25099 whole entry): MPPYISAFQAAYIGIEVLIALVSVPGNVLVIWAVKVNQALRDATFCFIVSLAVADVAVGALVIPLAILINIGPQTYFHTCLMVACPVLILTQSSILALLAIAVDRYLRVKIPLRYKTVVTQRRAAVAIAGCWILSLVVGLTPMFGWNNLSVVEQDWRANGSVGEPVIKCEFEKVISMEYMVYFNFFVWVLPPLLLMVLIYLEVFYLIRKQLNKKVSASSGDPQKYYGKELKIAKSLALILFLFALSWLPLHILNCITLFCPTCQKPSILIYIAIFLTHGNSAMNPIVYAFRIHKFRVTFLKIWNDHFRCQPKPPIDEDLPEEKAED
As to the kind of experiment: Displacement of [3H]CPX from rat brain cortex adenosine A1 receptor. Summed up:
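Crude membranes (10-20 µg protein) from rat brain cortex (A1, 2 nM 3H-CPX) or striatum (A2A, 0.5-1.2 nM 3H-ZM241385) incubated 90 min at room temperature in 50 mM Tris-HCl pH 7.4 with 2 U/mL adenosine deaminase. Stopped with ice-cold buffer, then vacuum filtration and scintillation counting. Ki from concentration-response displacement.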

A short description of data set [7]: Oral bioavailability in Sprague-Dawley rat at 1 mg/kg, po. It counts as ADME, organism-based. Conditions: in vivo. The gist of the method:
as §4

The next data set has as its target T4, Adenosine receptor A2b (Homo sapiens, UniProt P29275).
T4 sequence (P29275 whole entry): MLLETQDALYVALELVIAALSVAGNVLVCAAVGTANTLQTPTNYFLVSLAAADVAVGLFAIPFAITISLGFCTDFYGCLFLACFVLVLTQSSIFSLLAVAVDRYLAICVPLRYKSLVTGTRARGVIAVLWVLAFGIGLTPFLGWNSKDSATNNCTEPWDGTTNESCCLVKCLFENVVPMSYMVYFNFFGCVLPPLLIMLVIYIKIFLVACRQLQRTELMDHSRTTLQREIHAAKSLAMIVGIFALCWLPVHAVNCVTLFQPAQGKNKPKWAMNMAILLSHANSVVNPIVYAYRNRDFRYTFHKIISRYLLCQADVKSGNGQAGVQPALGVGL
As to the kind of experiment: Displacement of [125I]3-(4-aminobenzyl)-8-phenyloxyacetate-1-propyl-xanthine from human adenosine A2B receptor expressed in HEK cells. Type of data set: cell-based, HEK293. The gist of the method: as §3

Data set [8] can be described thus: Half life in Sprague-Dawley rat at 1 mg/kg, po. It counts as ADME, organism-based. The arrangement: dose 1 mg/kg, route oral. Conditions: in vivo. The gist of the method:
as §4

The nature of data set [9]: Solubility in octanol. Type of data set: physicochemical. Summed up: as §2
A short description of data set [10]: Solubility in ethanol. Type of data set: physicochemical. The gist of the method: as §2
The target of data set [11] is T5, Adenosine receptor A2b (Homo sapiens) (UniProt P29275).
T5 sequence (whole entry): T4 sequence (P29275 whole entry)
As to the kind of experiment: Displacement of [125I]3-(4-aminobenzyl)-8-phenyloxyacetate-1-propyl-xanthine from human adenosine A2B receptor expressed in HEK cells relative to control. Further details: concentration or dose not given beside the values. Conditions: HEK293. It counts as cell-based. Summed up:
as §1

For a further data set, the target named is Adenosine receptor A2a (Homo sapiens, UniProt P29274). As to the kind of experiment: Displacement of [125I]ZM-241385 from human adenosine A2A receptor expressed in HEK cells. Type of data set: cell-based, HEK293. Summed up: as §3
The nature of data set [12]: Clearance in Sprague-Dawley rat at 2 mg, po. It counts as ADME, organism-based. Conditions: in vivo. The gist of the method: as §4
A further data set concerns Rattus norvegicus. As to the kind of experiment: Volume of distribution in Sprague-Dawley rat at 2 mg, po. Type of data set: ADME, organism-based. As to conditions: in vivo. The gist of the method:
as §4

A short description of data set [13]: Solubility in 0.9% saline. It counts as physicochemical. The gist of the method: as §2
Data set [14] can be described thus: Solubility in 5% dextrose in water. Type of data set: physicochemical. Summed up: as §2
A short description of data set [15]: Oral bioavailability in Sprague-Dawley rat at 2 mg, po. It counts as ADME, organism-based. As to conditions: in vivo. Summed up:
as §4

Data set [16] is described as follows: Half life in Sprague-Dawley rat at 2 mg, po. It counts as ADME, organism-based. As to conditions: in vivo. The gist of the method:
as §4

For data set [17], the target named is Adenosine receptors; A1 & A2a (Homo sapiens) (UniProt P30542+P29274). As to the kind of experiment: Selectivity for human adenosine A1 receptor over human adenosine A2A receptor. Type of data set: protein assay.

Here are results for two compounds from ChEMBL document CHEMBL1137359, “Potent and orally bioavailable 8-bicyclo[2.2.2]octylxanthines as adenosine A1 receptor antagonists” (J Med Chem, 2006).

pKi: −log10 of the molar value. In brackets after ≈: the same amount, converted by molar mass.

Sequence of Adenosine receptor A2a (P29274 whole entry): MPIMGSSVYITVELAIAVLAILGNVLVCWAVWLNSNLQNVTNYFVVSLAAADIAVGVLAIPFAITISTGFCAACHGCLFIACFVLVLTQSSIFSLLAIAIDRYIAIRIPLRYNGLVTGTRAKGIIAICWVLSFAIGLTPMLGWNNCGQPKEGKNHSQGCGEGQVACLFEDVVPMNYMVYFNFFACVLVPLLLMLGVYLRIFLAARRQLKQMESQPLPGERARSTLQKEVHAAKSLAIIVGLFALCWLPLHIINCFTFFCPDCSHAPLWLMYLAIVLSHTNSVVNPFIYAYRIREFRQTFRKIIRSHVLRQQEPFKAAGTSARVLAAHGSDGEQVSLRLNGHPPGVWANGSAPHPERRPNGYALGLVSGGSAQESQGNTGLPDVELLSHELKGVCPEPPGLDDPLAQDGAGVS
Sequence of Adenosine receptor A2a (Rattus norvegicus) (P30543 whole entry): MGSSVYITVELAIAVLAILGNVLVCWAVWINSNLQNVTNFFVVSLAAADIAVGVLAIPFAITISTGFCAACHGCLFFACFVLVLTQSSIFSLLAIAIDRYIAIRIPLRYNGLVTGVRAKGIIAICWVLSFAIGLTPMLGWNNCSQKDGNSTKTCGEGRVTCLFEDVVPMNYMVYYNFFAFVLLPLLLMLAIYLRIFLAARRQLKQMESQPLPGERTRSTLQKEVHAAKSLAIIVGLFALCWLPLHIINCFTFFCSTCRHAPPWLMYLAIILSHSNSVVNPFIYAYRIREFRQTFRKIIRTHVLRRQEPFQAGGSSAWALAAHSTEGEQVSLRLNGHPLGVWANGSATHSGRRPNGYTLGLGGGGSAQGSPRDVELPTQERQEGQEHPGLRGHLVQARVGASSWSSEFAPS

Turning to `CCCn1c(=O)c2nc([C@]34CC[C@](CCCC(=O)O)(CC3)CC4)[nH]c2n(CCC)c1=O`, the values for the Activity in [1] and in data set [2] were 26% and 50%, respectively. The concentration in solution in [3] (solubility) was 0.5 mg/mL (≈ 1.16 mM). Moreover, the pKi at Adenosine receptor A1 [4] is 7.54; at Adenosine receptor A1 [6] it was 8.40; at Adenosine receptor A2b, 6.90. In data set [5], this compound gave a CL/F of 7.1 mL/min/kg. In data set [7], the bioavailability is 48%. The same compound had a half-life in [8] of 2.04 h.
`CCCn1c(=O)c2nc([C@]34CC[C@](C(=O)O)(CC3)CC4)[nH]c2n(CCC)c1=O`: the solubility in data set [9] was found to be 60 mg/mL (≈ 154 mM); in data set [10], 51 mg/mL (≈ 131 mM); in [3] it was 18.1 mg/mL (≈ 46.6 mM); in [13], 29.8 mg/mL (≈ 76.7 mM); in [14], 63 mg/mL (≈ 162 mM). Also, the Activity in data set [11] stood at 48%; in data set [1] it was 100%. For the same compound, the pKi was 5.97 at Adenosine receptor A2a, 7.48 on Adenosine receptor A1 [4] and 8.11 at Adenosine receptor A1 [6]. The compound further yielded a CL/F in [12] of 2.26 mL/min/kg. In addition, the Vdss with Rattus norvegicus stood at 0.57 L/kg. Also, the bioavailability in data set [15] came out at 97%. Besides, the half-life in data set [16] was 2.14 h. Further, the Ratio Ki in data set [17] came to 32.

For orientation: solubility means how much of the substance goes into solution per volume. As a reminder, the pKi is −log10 of the Ki, conventionally taken in molar units. As usually defined, the CL/F is clearance divided by bioavailability, as obtained after extravascular dosing. In general, bioavailability refers to dose-corrected exposure relative to a reference, in per cent. As usually defined, the half-life is the time needed for the level to fall by half in the phase considered.
